{
  "source": "the RNAGym collection of RNA variant scans (doi:10.1126/science.aae0568)",
  "parents": {"B1": {"name": "tRNA (parent)", "chain": "GUUCCGUUGGCGUAAUGGUAACGCGUCUCCCUCCUAAGGAGAAGACUGCGGGUUCGAGUCCCGUACGGAACG"}},
  "note": "This sample holds only a part of the variants without activity.",
  "data": [
    {"variants_of": "B1", "assay": "yeast fitness relative to wild type (ratio to wild type); higher = fitter; tRNA-Arg(CCU), competitive growth, 37 C, YPD", "summary_of_the_method": "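Variants of the tRNA-Arg(CCU) gene were chemically synthesised with a 3% per-site mutation rate across 69 sites and placed at the native genomic locus in Saccharomyces cerevisiae. Six parallel replicates of the pooled strains were competed in YPD at 37°C for 24 hours, and gene amplicons from the start and end populations were read by 100-nucleotide paired-end sequencing. Darwinian fitness relative to wild type was derived from changes in genotype frequencies. Genotypes required ≥ 100 starting reads, and estimates < 0.5 were set to 0.5.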", "values": [
      {"variant": "GUUCCGUUGGCGUAAUGGGAAGGCGUCUCCCUCCUCAGGAGAAGACUGCGGGUUCGGGUACCGUAGGGAACG", "yeast fitness": "≤ 0.5"},
      {"variant": "GCUCCGUUGGCGUAAUGGUAACGCGUCUCCCUCCUAAGGAGAAGACUGCGGGUUCGCGUCCCGUACGGUACG", "yeast fitness": 0.578},
      {"variant": "GUUCCGUUGGCAUAAUGGUAACGGGUCUCCCUCCUAAAGCGACGAUUGCGGGUUCGAGUCCCGUACGCUACG", "yeast fitness": "≤ 0.5"},
      {"variant": "GUUCCGUUGGCGUAAUGGUAACGCGACUCCCUCCUAAGGAGAAGACUGCGGGUUCGGGUCCCGUACGGAACG", "yeast fitness": 0.973},
      {"variant": "GUACCGUUGGCGUAAUGGUAUCGCGUCUCCCUCCUAAGGAGAAGACUGCGGGUUCGAGUCCCGUACGGAACG", "yeast fitness": 0.71},
      {"variant": "GUUCCGUUGGCGUAAUGGUAACGCGUCUCCCUACUAAGGAGAAGACUGCGGGUUCGAGUUCCGUACGGAACG", "yeast fitness": "≤ 0.5"},
      {"variant": "GUUCCAUUGGUGCAAUGGUAACGCGUCUCCCUCCUAAGGAGAGGACUGCGGAUUCGAGUCCCGUACAGAACG", "yeast fitness": "≤ 0.5"},
      {"variant": "GUUCCGUUGGCGUAAUGGUAACGCGUCUCCCUCCUAAGGGGAAGACUGCGGGUUCGAGUCCUGUACGGCACG", "yeast fitness": 0.725},
      {"variant": "GUUCCGUUGGCGUAAUGCUAACGCGUCUCCCUCCUAAGGAGAAGACUGCGGGUUCGAGUCCCGUCCGAAACG", "yeast fitness": "≤ 0.5"},
      {"variant": "GUUCCGUUGGCGUAAUGGUAACGCGUCCCCCUCCUAAGGGGAAGACUGCGGGUUCGAGUCCCGUACGGACCG", "yeast fitness": 0.576},
      {"variant": "GUUCCGUCGGCGUAAUGGUAACGCGUCUCCCUCCUAAGGAGAAGACUCCGGGUUCGAGUCCCGUACGGAACG", "yeast fitness": 0.843},
      {"variant": "GUUCCGAUCGCGUAAUCGUAACGCGUCUCCCUCCUAAGGAGAAGACUACGGGUUCGAGUCCCGUACGGAACG", "yeast fitness": 0.525},
      {"variant": "GUUCCGUUGGCGUAAUGGUAACGCGUCUUCCUCCCACGGAGAAGACUGCGGGUUCGAGUCCCGUACGGAACG", "yeast fitness": "≤ 0.5"},
      {"variant": "GUUCCGUUGGCGUAAUGGUAACGCGUCUCCCUCCUAAGGAGAAGACUGCGAGUUCGAGUCCUGUACGGAACG", "yeast fitness": 0.763},
      {"variant": "GUUCCGUUGGCGUAAUGGCAACGUGUCUCCCUCCUAAGGAGAAGACUGCGGGAUCGAGUCCAGUAUGGAACG", "yeast fitness": "≤ 0.5"},
      {"variant": "GUUCCGUUGGCGUAAUGGUAACGCGUCUAACUCCUAAGGAGAAGACUGCGGGUUCGACUCCUGUACGGAACG", "yeast fitness": 0.565},
      {"variant": "GUUCCGUUGGCGUAAUGGUAGCGCGUCACUCUCCUAAGGAGAAGACUGCGGGUUCGAGUCCCGUACGGAACG", "yeast fitness": "≤ 0.5"},
      {"variant": "GUUCCGUCGGCGUAAUGGUAACGCGUCUCCCUCCUAAGGAGAAGACUGCGGCUUCGAGUCCCGUACGGAACG", "yeast fitness": 0.639},
      {"variant": "GUUCCGUUGGCGUAAUGGUUAUGCGUCUCCCUCCUAAGGAGGAGACUGCGGGUUCGAGUCCCGUACGGAACG", "yeast fitness": "≤ 0.5"},
      {"variant": "GUUUCGUUGGCGUAAUGGUAACGUGUCUCCCUCCUAAGGAGAAGACUGCGGGUUCCAGUCCCGUACGGAACG", "yeast fitness": 0.505},
      {"variant": "GUUCCGUUGGUGUAAUGGUUACGCGUCUCCCUCCUAAGCAGAAGACUGCGGGUGCGAGUCCCGUACGGAACG", "yeast fitness": "≤ 0.5"},
      {"variant": "GUUCCGUCGGCCUAAUGGUAACGCGGCUCCCUCCUAAGGAGAAGACUGCGGGUUCGAGUCCCGUACGGAACG", "yeast fitness": "≤ 0.5"},
      {"variant": "GUUCCGUUGGCGUAAUGGUAACGCGUCUCCCUCCUAAGGAGAAGACUGCGGGUUCGCGUCCCAUACGGAACG", "yeast fitness": 0.558},
      {"variant": "GUUCCGUUGGCGUGAUGGUAACGCGUGUCCCUCGUAUGGAGAAGACUGCGGGUUCGAGUCCCGAACGGACCG", "yeast fitness": 0.522},
      {"variant": "GUUCCGUUGGCGUAAUGGUCACGCGUCUCCCUCCUAAGGAGAAGACUGCGGGUUCGAGUCCCGAACGGAACG", "yeast fitness": 0.7},
      {"variant": "GUUCCAUUCGCGUAAUGGUAACACGCCUCCCUCCUAAGGUGUAGACUGCGGGUUCGAGUCCCGUACGGAACG", "yeast fitness": "≤ 0.5"},
      {"variant": "GUUCCGUUGGCGUAAGGGUAACGCGUCUCCCUCCUAAGGAGAAGACUGCGGGUUCGAGUCCCGUGCGGAACG", "yeast fitness": 0.904},
      {"variant": "GUUCCGUUGGCGUAAUGGUAACGCGUCUCUCUCCUAAGGAGAUGACUGCGGGUUAGAGUCCCGUACGGAACG", "yeast fitness": "≤ 0.5"},
      {"variant": "GUUCUGUUGGCGUACUGGUAACGCGUCUCCCUCGUAGGGAGAAGACUGCGGGUUCGAGUCCCGUGCGGAACG", "yeast fitness": "≤ 0.5"},
      {"variant": "GCUCCGUUGGCGUAAUGGUAACGCGUCUCCCUCCUAAGGAGAAGACUGCGGGUUCGAGUCCCGUACGGAUCG", "yeast fitness": 1.06},
      {"variant": "GUUCCGUUGGCGUAAUGAUAACGCGUCUCCCUCUUAAGCAGAAGACUGCGGGUUCGAGUCCCGUACGGAACG", "yeast fitness": "≤ 0.5"},
      {"variant": "GUUCCGUUGGCGUAAUGGUAUCGCGUCACCCUCCUAAGGAGCAGACUGGGGGUUCGAGUCCUGUACGGAACG", "yeast fitness": "≤ 0.5"},
      {"variant": "GUUCCGUUGGCGUAAUGGUAACGCGUCUCCCUCCCAAGGAGAAGACUGGGGGUUCGAGUCCCGUACGGAACG", "yeast fitness": 0.883},
      {"variant": "GUUCCGUUGGCGUAAUGGUAACGAGUCUCCCUCCUAAGGAGAAGACUGCGGGUUCGAGUCCCGGACGGAACG", "yeast fitness": 0.68},
      {"variant": "GUUCCGUUGGCGUAAUGGUAACGCGUCUCCCUCCUAAGGAGAAGACUGCGGGUUCGAGUCCCAUGCGGUACG", "yeast fitness": 0.609},
      {"variant": "GUUCCGUUGGCGUAAUGGUAACGCGUCUCCGUCCUAAGGAGAAGGCUGCGGGUUCGAGUGCCGUACGGAACG", "yeast fitness": "≤ 0.5"},
      {"variant": "GUUGCGUUGGCGUAAUGGUAACGCGCCUCCCUCCUAAGGAGAAGACUGCAGGUUCGAGUCCCGUACGGAACG", "yeast fitness": "≤ 0.5"},
      {"variant": "GUUCCGUUGGCGUAAAGGUAACGCGUCUCCCUCCUAAGGAGAGGACUGCGGGUUCGAGUCCCGUACGGAACG", "yeast fitness": 1.01}
    ]}
  ]
}
